Experimental data reported in PMC7359938 (Clinical and Translational Science, 2020).

Assays:
[1] = pivotal randomized controlled study; cited from earlier work
[2] = cited from earlier work
[3] = Safety and tolerability evaluation; assay type: in vivo, human
Outline: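 Fasted healthy men and women (21) received a single oral 25 mg dose with 250 mL water in a double-blind two-period crossover (5-day inpatient stays, ≥7-day washout). Safety covered everyone given at least one dose. Twelve-lead ECG was taken predose and at 1, 2 and 24 h. Hematology, serum chemistry and urinalysis were done at admission and at ~24 and 72 h after ≥10 h fasting. Results were summarized by treatment.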

[4] = tested on: VMAT2; details: in vitro, rats; ref Teva Pharmaceuticals, data on file; cited from earlier work
[5] = Study AUS‐SD‐809‐CTP‐06, single 25 mg dose

COc1cc2c(cc1OC)[C@H]1CC(=O)[C@H](CC(C)C)CN1CC2 (racemic) [Tetrabenazine, cis‐rac –1,3,4,6,7,11b‐hexahydro‐9,10‐dimethoxy‐3‐(2‐methylpropyl)2H‐benzo[a]quinolizin‐2‐one]
Patients requiring dose reduction for intolerability [1]: 44%
BDDCS classification [2]: Class II
Reported events of dizziness ([3]; Study AUS‐SD‐809‐CTP‐06): three
Number of subjects with at least one treatment‐emergent adverse event (TEAE) [3, 5]: 9
Percentage of subjects with at least one treatment‐emergent adverse event (TEAE) [3, 5]: 45%
Subjects with headache [3, 5]: 15%
Subjects with nausea [3, 5]: 15%
Subjects with somnolence [3, 5]: 10%
Tolerability of single doses ([3]; both studies, incl. 14C‐labeled analogues): well‐tolerated
Serious or severe TEAEs ([3]; either study): no serious or severe TEAEs
Clinical laboratory assessments, vital signs parameters, ECG measurements, physical examinations ([3]; following either treatment): no clinically significant findings
Effect of deuteration on binding to VMAT2 [4]: did not change the binding
